Common to all, as to type: functional
In test [1] the test system is Mus musculus. The experiment in a line: Antimaximal electroshock seizure (MES) activity in mice after peroral administration of 10 mg/kg of compound; 0/5. The following applies: route oral. (Protection in the maximal electroshock model is a classic sign of anticonvulsant action.)
Test [2] concerns Mus musculus. The test can be described thus: Antipentylene tetrazole activity was determined in mice when administered perorally. The following applies: po. The method, boiled down:
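Groups of five male Std-ddY mice received compound orally in 0.5% tragacanth, then pentylenetetrazole 175 mg/kg ip. Blockade of the tonic extensor component scored as anticonvulsant. ED50 was the dose protecting 50% of animals (Litchfield-Wilcoxon).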

The test system of test [3] is Mus musculus. The test can be described thus: Antimaximal electroshock seizure (MES) activity in mice after peroral administration of 100 mg/kg of compound; 4/5. The following applies: route oral.
In test [4] the test system is Mus musculus. The experiment in a line: Antimaximal electroshock seizure activity was determined in mice when administered perorally. The following applies: po.
The test system of test [5] is Mus musculus. The experiment in a line: Antiexploratory activity (EXPL) of mice determined by an antimex activity meter,100 mg/kg of dose was administered perorally; No inhibition.
The test system of test [6] is Mus musculus. The test can be described thus: Antitremorine activity(TRM) of mice after peroral administration of 10 mg/kg of compound; No inhibition. Particulars: route oral.
Test [7] deals with Mus musculus. The experiment in a line: Antitremorine activity(TRM) of mice after peroral administration of 100 mg/kg of compound. Particulars: route oral.
Test [8] deals with Mus musculus. The test can be described thus: Antireserpine activity (RES) of mice after peroral administration of 100 mg/kg of compound; No inhibition. The following applies: route oral.
Test [9] relates to Mus musculus. The test can be described thus: Antimaximal electroshock seizure (MES) activity in mice after peroral administration of 100 mg/kg of compound; 5/5. Particulars: route oral.
In test [10] the test system is Mus musculus. The test can be described thus: Antiexploratory activity (EXPL) of mice determined by an antimex activity meter,100 mg/kg of dose was administered perorally.
For test [11], the system named is Mus musculus. The test can be described thus: Antitremorine activity(TRM) of mice after peroral administration of 100 mg/kg of compound; Moderate inhibition (51-71%). The following applies: route oral.
Test [12] concerns Mus musculus. The experiment in a line: Antimaximal electroshock seizure (MES) activity in mice after peroral administration of 100 mg/kg of compound; 0/5. Particulars: route oral.
For test [13], the system named is Mus musculus. The experiment in a line: Antiexploratory activity (EXPL) of mice determined by an antimex activity meter, 100 mg/kg of dose was administered perorally. The following applies: route oral.
Test [14] deals with Mus musculus. The experiment in a line: Antitremorine activity(TRM) of mice after peroral administration of 100 mg/kg of compound; No inhibition. The following applies: route oral.
Test [15] deals with Mus musculus. The test can be described thus: Antireserpine activity (RES) of mice after peroral administration of mg/kg of compound; Slight inhibition (31-50%).
Test [16] has as its system Mus musculus. The test can be described thus: Antiexploratory activity (EXPL) of mice determined by an antimex activity meter, 50 mg/kg of dose was administered perorally; No inhibition. The following applies: route oral.
Test [17] has as its system Canis familiaris. The test can be described thus: Inhibition of apomorphine induced emesis in dogs at 2 mg/kg of dose. Particulars: Canis lupus familiaris. In short, it runs like this:
(§1)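 Beagle dogs (10-15 kg), groups of three, given compound po in a gelatin capsule; 2 h later apomorphine hydrochloride 0.3 mg/kg sc. Vomiting counted for 1 h; mean inhibition as percent of control. ED50 is the dose giving 50% inhibition of emesis, by Litchfield-Wilcoxon.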

For test [18], the system named is Canis familiaris. The test can be described thus: Inhibition of apomorphine induced emesis in dogs when administered perorally. Particulars: Canis lupus familiaris, po. In short, it runs like this: as §1
The subject of test [19] is Mus musculus. The test can be described thus: Antiexploratory activity (EXPL) of mice determined by an antimex activity meter, 10 mg/kg of dose was administered perorally. The following applies: route oral. In short, it runs like this:
(§2)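 Male Std-ddY mice (20-25 g), five per dose, given compound orally in 0.5% aqueous tragacanth. Two hours later each mouse was placed in the activity-meter cage and locomotor activity was counted for 3 min. Suppression is expressed as percent inhibition of control. ED50 (dose giving 50% inhibition) calculated by Litchfield-Wilcoxon.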

Test [20] deals with Mus musculus. The test can be described thus: Inhibition of conditioned avoidance response in mice when administered perorally. The following applies: po. In short, it runs like this: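 One-way active avoidance in male Std-ddY mice in a dark/light two-compartment box. Mice trained to move to the lit side on a warning stimulus to escape floor shock; groups of 10 avoiding at >80% in 10 trials. Compound po in 0.5% tragacanth. ED50 is the dose halving avoidance rate (Litchfield-Wilcoxon).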

The subject of test [21] is Mus musculus. The test can be described thus: Concentration of compound that causes catalepsy in the mice when administered perorally. Particulars: po. The method, boiled down:
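Male Std-ddY mice were dosed orally, vehicle 0.5% aqueous tragacanth. At 2 h, forepaws were placed on a rod 4.5 cm high. Failure to remove the paws within 30 s in three successive trials was scored cataleptic. ED50 was the dose giving catalepsy in 50% of mice (Litchfield-Wilcoxon).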

Test [22] deals with Mus musculus. The test can be described thus: Concentration of compound that causes ptosis in the mice when administered perorally. The following applies: po. In short, it runs like this:
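Five male Std-ddY mice per group were dosed orally in 0.5% aqueous tragacanth. At 2 h, eyelid closure was scored macroscopically (8 open to 0 fully closed). Group mean scores formed a dose-response curve. ED50 was the dose reducing the mean score to 50%.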

For test [23], the system named is Mus musculus. The experiment in a line: Antiexploratory activity (EXPL) of mice determined by an antimex activity meter, when administered perorally. The following applies: po. In short, it runs like this: as §2
Test [24] relates to Mus musculus. The experiment in a line: 3,4 -Dihydroxy phenylacetic acid (DOPAC) levels in mouse brain at 10 mg/kg dose. In short, it runs like this:
(§3)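 Male Std-ddY mice (20-25 g) dosed orally with compound dissolved or suspended in 0.5% aqueous tragacanth. DOPAC measured fluorometrically after purification by column chromatography on Sephadex G-10 and QAE-Sephadex. Brains from five mice per compound pooled for the determination.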

In test [25] the test system is Mus musculus. The test can be described thus: The homovanillic acid (HVA)levels in mouse brain at 10 mg/kg of dose. The method, boiled down: (§4)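 Male Std-ddY mice (20-25 g) dosed orally with compound in 0.5% aqueous tragacanth (solution or suspension). Brain homovanillic acid (HVA) determined by a published method. Brains from five mice per compound pooled for one determination.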

The test system of test [26] is Mus musculus. The test can be described thus: The homovanillic acid (HVA)levels in mouse brain at 50 mg/kg of dose. In short, it runs like this: as §4
The subject of test [27] is Mus musculus. The experiment in a line: Antiexploratory activity (EXPL) of mice determined by an antimex activity meter, 50 mg/kg of dose was administered perorally. Particulars: route oral. The method, boiled down: as §2
The test system of test [28] is Mus musculus. The experiment in a line: 3,4 -Dihydroxy phenylacetic acid (DOPAC) levels in mouse brain at 50 mg/kg dose. In short, it runs like this:
as §3

For test [29], the system named is Rattus norvegicus. The test can be described thus: Inhibition of self stimulation response in rats when administered perorally. The following applies: po. The method, boiled down:
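Male Wistar HLA rats (300-400 g) with chronic electrodes implanted in the lateral posterior hypothalamus; only rats lever-pressing steadily at 50-100/min were used. Compound given po in 0.5% tragacanth. Self-stimulation counted for 10 min before and 2 h after dosing. ED50 is the dose giving ≥50% rate inhibition in 50% of rats (Litchfield-Wilcoxon).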

Test [30] deals with Canis familiaris. The test can be described thus: Inhibition of apomorphine induced emesis in dogs at 1 mg/kg of dose. The following applies: Canis lupus familiaris. The method, boiled down: as §1

By ED50 is commonly meant the dose that gives a 50% effect, or the effect in half of the subjects. A low value points to an effect at a small dose. What is called Inhibition is the relative decrease from the control value, in per cent. A higher Inhibition goes with a strong effect. In general, inhibition in vivo refers to the change of the read-out against control, counted positive when it falls. Read a high inhibition in vivo as a strong effect. As to `CCN1CCN(C2=Nc3ccc(C)cc3CC=C2c2ccccc2)CC1.Cl.Cl`, the Activity worked out at 0 in test [1] and 4 in [3]. Moreover, the 50% effective dose (ED50) was determined as 32.3 mg/kg in [2] and 70.2 mg/kg in test [4]. This molecule also returned an Inhibition in test [5] of less than 30%. The molecule also had an inhibition in vivo at 10 mg/kg in test [6] of less than 30%. Further, the inhibition in vivo at 100 mg/kg in test [7] is greater than 71%; in test [8], less than 30%.

With `CCc1ccc2c(c1)CC=C(c1ccccc1)C(N1CCN(CCO)CC1)=N2.Cl.Cl`, the figures for the Activity in test [1] and in [9] were 0 and 5, respectively. In test [10], the Inhibition is reported as less than 30%. Also, the inhibition in vivo at 100 mg/kg in test [11] was 51%; in test [8] it was less than 30%.

Regarding `Cl.Cl.OCCN1CCN(C2=Nc3ccc(F)cc3CC=C2c2ccccc2)CC1`, in test [12], the Activity amounted to 0. Further, the ED50 in test [2] and in test [4] was greater than 500 mg/kg in each case. Further, the inhibition in vivo at 100 mg/kg in test [13] is greater than 71%; in test [14] it was less than 30%; in test [8] it was less than 30%.

For `Cl.Cl.OCCN1CCN(C2=Nc3ccccc3CC=C2c2cccc(Cl)c2)CC1`, the Activity in test [12] came out at 0. In test [15], this molecule displayed an Inhibition of 31%. The inhibition in vivo at 50 mg/kg in test [16] is less than 30%.

Molecule `CN(C)CCCN1c2ccccc2Sc2ccc(Cl)cc21` [CHLORPROMAZINE] displayed an inhibition in vivo at 2 mg/kg in test [17] of 22.2%. For the same molecule, the ED50 in [18] turned out to be 4.53 mg/kg; in [20], 5.59 mg/kg; in test [21], 7.81 mg/kg; in test [22], 24.9 mg/kg; in [23], 8.26 mg/kg; in test [29], 6.68 mg/kg. The inhibition in vivo at 10 mg/kg in test [19] worked out at 46.3%. Moreover, the Control % at 10 mg/kg in test [24] worked out at 232%; in test [25], 203%. In addition, the Control % at 50 mg/kg in test [26] was found to be 304%; in [28] it was 303%. The inhibition in vivo at 50 mg/kg in test [27] is 90.1%.

In [30], `CN1CCN(C2=Nc3cc(Cl)ccc3Nc3ccccc32)CC1` [CLOZAPINE] displayed an inhibition in vivo at 1 mg/kg of 27.4%. Further, the ED50 is 12.6 mg/kg in test [18]; 9.68 mg/kg in test [20]; greater than 100 mg/kg in test [21]; 15.8 mg/kg in [22]; 8.45 mg/kg in test [23]; 77.1 mg/kg in [29]. This molecule registered an inhibition in vivo at 10 mg/kg in test [19] of 50.6%. Moreover, the Control % at 10 mg/kg in [24] amounted to 128%; in [25], 106%. Further, the Control % at 50 mg/kg in [26] came to 274%; in [28] it was 324%. The inhibition in vivo at 50 mg/kg in test [27] turned out to be 87.8%.

Values taken from ChEMBL document CHEMBL1124216, “A novel class of potential central nervous system agents. 3-Phenyl-2-(1-piperazinyl)-5H-1-benzazepines” (1988).
